ChEMBL document CHEMBL4177555, “Mycobacterium tuberculosis lysine-ɛ-aminotransferase a potential target in dormancy: Benzothiazole based inhibitors” (Bioorg Med Chem, 2017)
In brackets after ≈: the same amount, converted by molar mass. Activity calls are given as the source filed them. No cut-off for these calls is given here.

Assays:
[1] = Growth inhibition of mouse RAW264.7 cells at 50 ug/ml after 48 hrs by MTT assay relative to control; type: cell-based; conditions: read-out: GI
In short: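 RAW 264.7 mouse macrophages exposed to compound at 50 µg/ml for 48 h. Viability read as MTT conversion to formazan.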

[2] = test system: Mycobacterium tuberculosis; test: Antibacterial activity against replicative stage Mycobacterium tuberculosis H37Rv after 7 days by MABA; type: functional; conditions: 168 h
In short: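 MABA run in duplicate. H37Rv from fresh LJ medium grown in 7H9/OADC at 37 °C to McFarland no.1, then diluted 1:25 as inoculum. Compounds tested in serial dilutions. After 7 days, alamar blue/Tween 80 (1:1) added and plates re-incubated overnight.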

[3] = biological target: T1, L-lysine-epsilon aminotransferase (Mycobacterium tuberculosis, UniProt P9WQ77); test: Inhibition of Mycobacterium tuberculosis LAT using L-lysine as substrate by spectroscopic method
T1 sequence (P9WQ77 whole entry): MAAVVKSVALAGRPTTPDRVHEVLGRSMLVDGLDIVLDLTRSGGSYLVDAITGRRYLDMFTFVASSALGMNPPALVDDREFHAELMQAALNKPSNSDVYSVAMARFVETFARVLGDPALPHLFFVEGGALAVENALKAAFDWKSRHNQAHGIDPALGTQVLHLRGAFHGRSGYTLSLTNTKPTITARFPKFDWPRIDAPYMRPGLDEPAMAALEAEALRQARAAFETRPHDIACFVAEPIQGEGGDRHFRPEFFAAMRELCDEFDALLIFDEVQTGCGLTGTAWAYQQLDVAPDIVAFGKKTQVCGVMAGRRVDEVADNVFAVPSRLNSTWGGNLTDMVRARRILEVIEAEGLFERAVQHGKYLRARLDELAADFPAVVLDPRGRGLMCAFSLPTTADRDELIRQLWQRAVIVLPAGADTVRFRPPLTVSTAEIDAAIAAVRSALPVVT
In short: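 Purified recombinant MTB LAT incubated 1 h at 37 °C in 200 mM phosphate pH 7.2 with 1.5 mM L-lysine, 1.5 mM α-ketoglutarate and 15 µM pyridoxal 5-phosphate, with compounds at several concentrations. Stopped with 10% TCA in ethanol. Products read as o-aminobenzaldehyde adduct at 465 nm and at 280 nm.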

[4] = test system: Mycobacterium tuberculosis; test: Antibacterial activity against Mycobacterium tuberculosis H37Rv nutrient starvation model assessed as log reduction in bacterial colonies at 10 ug/ml measured after 7 days by MPN assay; type: functional
In short: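 H37Rv grown in 7H9/OADC to OD 0.8–1.0, washed twice, then held in PBS in sealed bottles at 37 °C for 6 weeks. Starved aliquots exposed to compound at 10 µg/ml for 7 days. Persisters enumerated by MPN assay.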

[5] = test system: Mycobacterium tuberculosis; test: Antibiofilm activity against Mycobacterium tuberculosis assessed as log reduction in bacterial count at 10 ug/ml measured after 7 days by MPN assay; type: functional
In short: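 MTB inoculated 1:100 in Sauton's medium, sealed and grown 5 weeks at 37 °C to form a mature biofilm. Compound added to the medium (n=4) for 7 days. Tween-80 0.1% added, cells washed in PBS/10% glycerol/0.05% Tween-80 and homogenised. Persisters compared with solvent control by MPN assay.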

[6] = test system: Mycobacterium marinum; test: Antibacterial activity against Mycobacterium marinum ATCC BAA-535 infected in Zebra fish assessed as log reduction in bacterial counts at 5 mg/kg, po administered for 7 days by MPN assay; type: functional
In short: (§1)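 Adult zebrafish (n=6 per group) infected intraperitoneally with M. marinum ATCC BAA-535 grown at 30 °C in 7H9 broth (about 0.75 million bacteria). From day 7 after infection, drug given orally by micropipette for 7 days. Fish then homogenised, tissue taken up in 7H9 broth, and bacterial counts read by MPN assay.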

[7] = test system: Mycobacterium tuberculosis; test: Antibacterial activity against Mycobacterium tuberculosis H37Rv infected in 3D culture of human PBMC assessed as colony forming units treated for 4 days measured after 3 days; type: functional
In short: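 PBMCs at 5x10^5 cells/well in collagen–fibronectin ECM (pH 7.0), infected with H37Rv at MOI 0.1, grown in RPMI with 20% human serum at 37 °C/CO2. Granulomas treated 4 days, then with or without Rif for 3 more days. Collagenase release, Triton X-100 lysis, 7H10 plating, cfu counted after 4 weeks.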

[8] = test system: Mycobacterium marinum; test: Antibacterial activity against Mycobacterium marinum ATCC BAA-535 infected in Zebra fish assessed as log reduction in bacterial counts at 10 mg/kg, po administered for 7 days by MPN assay; type: functional; in short: as §1
[9] = test system: Mycobacterium tuberculosis; test: Antibacterial activity against non-replicative stage Mycobacterium tuberculosis H37Rv; type: functional, organism-based

SMILES	inhibition at 48 h, 50 ug/ml [1] [%]	MIC [2] [µM]	IC50 [3] [µM]	log(activity) [4]	log(activity) [5]	log(activity) [6]	Activity [7] [×10⁵ CFU]	log(activity) [8]	Activity [9]
COc1ccc(/C=C(\C#N)c2nc3ccccc3s2)cc1OC	32.5	> 77.6	61.4	–	–	–	–	–	–
COc1cc(/C=C(\C#N)c2nc3ccccc3s2)ccc1O	34.8	20.3 (≈ 6.26 µg/mL)	7.83	–	–	–	–	–	–
N#C/C(=C\c1ccc(F)cc1)c1nc2ccccc2s1	10.6	89.3 (≈ 25 µg/mL)	4.11	–	–	–	–	–	–
N#C/C(=C\c1ccc([N+](=O)[O-])o1)c1nc2ccccc2s1	19.6	> 84.2	19.6	2.8	–	–	–	–	–
NNC(=O)c1ccncc1 [ISONIAZID]	93.2	0.4 (≈ 0.0549 µg/mL)	–	1.2	1.9	2.8	–	–	–
CO[C@H]1/C=C/O[C@@]2(C)Oc3c(C)c(O)c4c(O)c(c(/C=N/N5CCN(C)CC5)c(O)c4c3C2=O)NC(=O)/C(C)=C\C=C\[C@H](C)[C@H](O)[C@@H](C)[C@@H](O)[C@@H](C)[C@H](OC(C)=O)[C@@H]1C [RIFAMPIN]	23.5	0.5 (≈ 0.411 µg/mL)	–	1.3	2	–	3.3	–	–
N#C/C(=C\c1ccc([N+](=O)[O-])s1)c1nc2ccccc2s1	60.3	> 79.9	54.8	–	–	–	–	–	–
N#C/C(=C\c1ccco1)c1nc2ccccc2s1	47.3	49.6 (≈ 12.5 µg/mL)	16.2	–	–	–	–	–	–
N#C/C(=C\c1ccc2c(c1)OCO2)c1nc2ccccc2s1	45.7	81.7 (≈ 25 µg/mL)	66	–	–	–	–	–	–
N#C/C(=C\c1ccc(OCc2ccccc2)cc1)c1nc2ccccc2s1	22.8	68 (≈ 25 µg/mL)	47.9	–	–	–	–	–	–
COc1cc(/C=C(\C#N)c2nc3ccccc3s2)cc(OC)c1OC	12.6	> 71	64.9	–	–	–	–	–	–
N#C/C(=C\c1cccs1)c1nc2ccccc2s1	17.3	> 93.3	92.6	–	–	–	–	–	–
COc1c(N2C[C@@H]3CCCN[C@@H]3C2)c(F)cc2c(=O)c(C(=O)O)cn(C3CC3)c12 [MOXIFLOXACIN]	–	–	–	2.2	1.8	–	–	2.7	–
N#C/C(=C\c1ccc[nH]1)c1nc2ccccc2s1	56.4	> 99.6	17	–	–	–	–	–	–
N#C/C(=C\c1ccc(-c2ccc(C(=O)O)cc2)s1)c1nc2ccccc2s1	5.64	2.01 (≈ 0.781 µg/mL)	6.72	–	–	–	–	–	Active
N#C/C(=C\c1ccc(-c2cccc(C(=O)O)c2)o1)c1nc2ccccc2s1	3.12	> 67.2	3.74	–	–	–	–	–	–
N#C/C(=C\c1ccc(O)cc1O)c1nc2ccccc2s1	45.7	10.6 (≈ 3.12 µg/mL)	23.2	–	–	–	–	–	–
N#C/C(=C\c1ccccc1OCC(=O)O)c1nc2ccccc2s1	52.3	2.32 (≈ 0.78 µg/mL)	53.8	–	–	–	–	–	–
N#C/C(=C\c1ccc(-c2ccc(C(=O)O)cc2)o1)c1nc2ccccc2s1	15.2	> 67.2	14.1	–	–	–	–	–	–
N#C/C(=C\c1ccc(O)cc1)c1nc2ccccc2s1	2.26	> 89.9	10.4	–	–	–	–	–	–
N#C/C(=C\c1ccc(OCC(=O)O)cc1)c1nc2ccccc2s1	12.7	4.64 (≈ 1.56 µg/mL)	3.08	2.8	–	–	–	–	Active
N#C/C(=C\c1c[nH]c2ccccc12)c1nc2ccccc2s1	45.7	> 83.1	37.9	–	–	–	–	–	–
N#C/C(=C\c1ccc(-c2cc(C(=O)O)cc(C(=O)O)c2)o1)c1nc2ccccc2s1	14.4	60.1 (≈ 25 µg/mL)	1.15	2.8	–	–	–	–	–
N#C/C(=C\c1ccc(-c2cccc(C(=O)O)c2)s1)c1nc2ccccc2s1	18.9	64.4 (≈ 25 µg/mL)	5.73	2.9	2.1	–	–	–	–
